Results reported in ChEMBL document CHEMBL1122207, “Antitumor agents. 2. Bisguanylhydrazones of anthracene-9,10-dicarboxaldehydes” (1982).

Legend:
Format in all cases: functional
Mus musculus [1] = test: Percent increase in median life span of BDF1 mice with B-16 melanoma administered intraperitoneally
Outline: (§1)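 BDF1 mice were implanted ip with a homogenate from 0.05 g of B-16 melanoma. Ip dosing ran on days 1-9, starting 24 h after implant, in dose-response studies following NCI protocols. The read-out was percent increase in life span (ILS). T/C ≥125% was taken as significant.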

Mus musculus [2] = species on record: Mus musculus; test: Anticancer activity measured as the number of survivors of the total treated mice with P-388 leukemia at 30 days.
Outline: (§2)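 BDF1 or CDF1 mice given 10^6 ascitic P-388 leukemia cells ip, then treated ip on days 1, 5 and 9. Cures are survivors over total treated at 30 days.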

Mus musculus [3] = test: Percent increase in median life span of BDF1 mice with P-388 leukemia at dose 50 mg/kg administered intraperitoneally; details: BDF1, P388, ip, route intraperitoneal
Mus musculus [4] = species on record: Mus musculus; test: Number of survivors of the total treated mice with B-16 melanoma, at 60 days.
Outline: (§3)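 BDF1 mice were implanted ip with a homogenate from 0.05 g of B-16 melanoma and dosed ip on days 1-9. Cures are survivors over total at 60 days.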

Mus musculus [5] = test: Percent increase in median life span of BDF1 mice with B-16 melanoma at dose 50 mg/kg administered intraperitoneally; details: BDF1, B16, ip, route intraperitoneal; outline: as §1
Mus musculus [6] = test: Percent increase in median life span of BDF1 mice with P-388 leukemia at dose 200 mg/kg administered intraperitoneally; details: BDF1, P388, ip, route intraperitoneal
Mus musculus [7] = species on record: Mus musculus; test: Cures is the number of survivors of the total treated mice (10) with B-16 melanoma, at 60 days.; outline: as §3
Mus musculus [8] = test: Percent increase in median life span of BDF1 mice with B-16 melanoma at dose 12 mg/kg administered intraperitoneally; details: BDF1, B16, ip, route intraperitoneal; outline: as §1
Mus musculus [9] = test: Percent increase in median life span of BDF1 mice with P-388 leukemia at dose 25 mg/kg administered intraperitoneally; details: BDF1, P388, ip, route intraperitoneal
Mus musculus [10] = test: Percent increase in median life span of BDF1 mice with P-388 leukemia at dose 6.25 mg/kg administered intraperitoneally; details: BDF1, P388, ip, route intraperitoneal
Mus musculus [11] = test: Percent increase in median life span of BDF1 mice with B-16 melanoma at dose 12.5 mg/kg administered intraperitoneally; details: BDF1, B16, ip, route intraperitoneal; outline: as §1
Mus musculus [12] = test: Percent increase in median life span of BDF1 mice with B-16 melanoma at dose 25 mg/kg administered intraperitoneally; details: BDF1, B16, ip, route intraperitoneal; outline: as §1
Mus musculus [13] = test: Percent increase in median life span of BDF1 mice with P-388 leukemia at dose 12.5 mg/kg administered intraperitoneally; details: BDF1, P388, ip, route intraperitoneal
Mus musculus [14] = species on record: Mus musculus; test: Cures is the number of survivors of the total treated mice (6) with P-388 leukemia, at 30 days.; outline: as §2

Structure (SMILES)	Cures (Mus musculus [2])	Cures (Mus musculus [4])	ILS at 200 mg/kg (Mus musculus [6]) [%]	further results
CC(C)/N=C(/N/N=C/c1c2ccccc2c(/C=N/N=C(NC(C)C)NC(C)C)c2ccccc12)NC(C)C	0	0	–	ILS (Mus musculus [1]): 0%; ILS at 50 mg/kg (Mus musculus [3]): 50%
CCCO.Clc1cccc2c1C(/C=N/NC1=NCCN1)c1cccc(Cl)c1C2/C=N/NC1=NCCN1 (stereo not drawn)	–	–	0	ILS at 50 mg/kg (Mus musculus [5]): 0%
Cl.Cl.Clc1cccc2c1C(/C=N/NC1=NCCN1)c1ccccc1C2/C=N/NC1=NCCN1 (stereo not drawn)	–	–	–	ILS at 50 mg/kg (Mus musculus [5]): 153%; Cures (Mus musculus [7]): 3; ILS at 50 mg/kg (Mus musculus [3]): 100%
Cl.Cl.N/C(=N\N=C\c1c2ccccc2c(/C=N/N/C(N)=N/CCO)c2ccccc12)NCCO	0	–	–	Cures (Mus musculus [7]): 1; ILS at 12 mg/kg (Mus musculus [8]): 80%; ILS at 25 mg/kg (Mus musculus [9]): 90%
CN1CCN(C)C1=N/N=C/c1c2ccccc2c(/C=N/N=C2N(C)CCN2C)c2ccccc12	0	–	0	–
C(=N\NC1=NCc2ccccc2CN1)/c1c2ccccc2c(/C=N/NC2=NCc3ccccc3CN2)c2ccccc12	0	–	30	–
COc1ccc(OC)c2c1C(/C=N/NC1=NCCN1)c1ccccc1C2/C=N/NC1=NCCN1 (stereo not drawn)	–	–	0	–
CC1(/C=N/NC2=NCCN2)c2ccccc2C(C)(/C=N/NC2=NCCN2)c2ccccc21 (stereo not drawn)	–	–	0	ILS at 50 mg/kg (Mus musculus [5]): 0%
C(=N\Nc1nc2ccccc2s1)/c1c2ccccc2c(/C=N/Nc2nc3ccccc3s2)c2ccccc12	0	–	0	–
CCN(CC)CC/N=C(\S)N/N=C/c1c2ccccc2c(/C=N/N/C(S)=N/CCN(CC)CC)c2ccccc12.Cl.Cl	0	–	–	ILS at 6.25 mg/kg (Mus musculus [10]): 95%
CN1CCN(/N=C/c2c3ccccc3c(/C=N/N3CCN(C)CC3)c3ccccc23)CC1.Cl.Cl	0	–	0	–
Cl.Cl.Clc1ccc2c(c1)C(/C=N/NC1=NCCN1)c1ccccc1C2/C=N/NC1=NCCN1 (stereo not drawn)	–	–	–	Cures (Mus musculus [7]): 5; ILS at 50 mg/kg (Mus musculus [3]): 100%; ILS at 12.5 mg/kg (Mus musculus [11]): 230%
CN(C)/N=C/c1c2ccccc2c(/C=N/N(C)C)c2ccccc12	0	–	0	–
CC1(C)CCC(C)(C)NC(N/N=C/c2c3ccccc3c(/C=N/NC3=NC(C)(C)CCC(C)(C)N3)c3ccccc23)=N1.Cl.Cl	0	–	–	ILS at 50 mg/kg (Mus musculus [3]): 0%
N=C(NCc1ccccc1)N/N=C/c1c2ccccc2c(/C=N/NC(=N)NCc2ccccc2)c2ccccc12	0	0	–	ILS at 12 mg/kg (Mus musculus [8]): 47%; ILS at 25 mg/kg (Mus musculus [9]): 68%
CN(C)CC(=O)N/N=C/c1c2ccccc2c(/C=N/NC(=O)CN(C)C)c2ccccc12.Cl.Cl	0	–	0	–
C(=N\Nc1ccccn1)/c1c2ccccc2c(/C=N/Nc2ccccn2)c2ccccc12	0	–	0	–
N=C(N/N=C/c1c2ccccc2c(/C=N/NC(=N)NC2CCc3ccccc32)c2ccccc12)NC1CCc2ccccc21 (stereo not drawn)	0	0	80	ILS at 25 mg/kg (Mus musculus [12]): 62%
Cl.Cl.S=C(NCCN1CCOCC1)N/N=C/c1c2ccccc2c(/C=N/NC(=S)NCCN2CCOCC2)c2ccccc12	0	–	–	Cures (Mus musculus [7]): 1; ILS at 12 mg/kg (Mus musculus [8]): 103%; ILS at 50 mg/kg (Mus musculus [3]): 80%
NC(=O)N/N=C/c1c2ccccc2c(/C=N/NC(N)=O)c2ccccc12	0	–	0	–
CN/N=C/c1c2ccccc2c(/C=N/NC)c2ccccc12	0	–	0	–

Structure (SMILES)	Cures (Mus musculus [2])	Cures (Mus musculus [4])	ILS at 200 mg/kg (Mus musculus [6]) [%]	further results
O=C(N/N=C/c1c2ccccc2c(/C=N/NC(=O)c2cccnc2)c2ccccc12)c1cccnc1	0	–	0	–
Cc1cc2c(cc1C)C(/C=N/NC1=NCCN1)c1ccccc1C2/C=N/NC1=NCCN1 (stereo not drawn)	–	–	–	ILS at 50 mg/kg (Mus musculus [3]): 73%
COc1ccc(OC)c2c(/C=N/NC3=NCCN3)c3ccccc3c(/C=N/NC3=NCCN3)c12.Cl.Cl	0	0	–	ILS at 50 mg/kg (Mus musculus [3]): 50%; ILS at 12.5 mg/kg (Mus musculus [11]): 64%
CCCCCCCCCCCCCCCC/N=C(\N)N/N=C/c1c2ccccc2c(/C=N/N/C(N)=N/CCCCCCCCCCCCCCCC)c2ccccc12.Cl.Cl	0	0	0	ILS at 50 mg/kg (Mus musculus [5]): 0%
C(=N\NC1=NCCCCC1)/c1c2ccccc2c(/C=N/NC2=NCCCCC2)c2ccccc12.Cl.Cl	0	0	–	ILS at 12 mg/kg (Mus musculus [8]): 35%; ILS at 25 mg/kg (Mus musculus [9]): 95%
N/N=C(\S)N/N=C/c1c2ccccc2c(/C=N/N/C(S)=N/N)c2ccccc12	0	–	0	–
Cl.Cl.N=C(NCc1cccs1)N/N=C/c1c2ccccc2c(/C=N/NC(=N)NCc2cccs2)c2ccccc12	0	0	–	ILS at 12 mg/kg (Mus musculus [8]): 75%; ILS at 50 mg/kg (Mus musculus [3]): 90%
C(=N\NC1=NCCCCN1)/c1c2ccccc2c(/C=N/NC2=NCCCCN2)c2ccccc12	0	–	–	Cures (Mus musculus [7]): 1; ILS at 12.5 mg/kg (Mus musculus [13]): 90%; ILS at 12 mg/kg (Mus musculus [8]): 173%
CC(C)CN(CC/N=C(\S)N/N=C/c1c2ccccc2c(/C=N/N/C(S)=N/CCN(CC(C)C)CC(C)C)c2ccccc12)CC(C)C.Cl.Cl	0	–	–	ILS at 25 mg/kg (Mus musculus [9]): 33%
Cl.Cl.Cl.Cl.N=C(NCc1cccnc1)N/N=C/c1c2ccccc2c(/C=N/NC(=N)NCc2cccnc2)c2ccccc12	–	0	–	Cures (Mus musculus [14]): 1; ILS at 25 mg/kg (Mus musculus [12]): 77%; ILS at 25 mg/kg (Mus musculus [9]): 114%
C(/CCc1c2ccccc2c(CC/C=N/NC2=NCCN2)c2ccccc12)=N\NC1=NCCN1.Cl.Cl	0	0	–	ILS at 50 mg/kg (Mus musculus [5]): 0%; ILS at 50 mg/kg (Mus musculus [3]): 30%
Cl.Cl.S=C(NCCN1CCCCC1)N/N=C/c1c2ccccc2c(/C=N/NC(=S)NCCN2CCCCC2)c2ccccc12	0	–	–	ILS (Mus musculus [1]): 0%; ILS at 50 mg/kg (Mus musculus [3]): 58%
Cc1ccc(S(=O)(=O)N/N=C/c2c3ccccc3c(/C=N/NS(=O)(=O)c3ccc(C)cc3)c3ccccc23)cc1	0	–	0	–
CN(C)CC/N=C/c1c2ccccc2c(/C=N/CCN(C)C)c2ccccc12	0	–	0	–
C(=C\c1c2ccccc2c(/C=C/C=N/NC2=NCCN2)c2ccccc12)/C=N/NC1=NCCN1.Cl.Cl	0	0	36	ILS at 25 mg/kg (Mus musculus [12]): 46%
N=C(N/N=C/c1c2ccccc2c(/C=N/NC(=N)NC2CCCCC2)c2ccccc12)NC1CCCCC1	0	0	–	ILS at 12 mg/kg (Mus musculus [8]): 80%; ILS at 50 mg/kg (Mus musculus [3]): 73%
Cl.Cl.Cl.Cl.N=C(NCc1ccncc1)N/N=C/c1c2ccccc2c(/C=N/NC(=N)NCc2ccncc2)c2ccccc12	0	0	–	ILS at 25 mg/kg (Mus musculus [12]): 78%; ILS at 12.5 mg/kg (Mus musculus [13]): 90%
CCCCC1(CCCC)CN=C(N/N=C/c2c3ccccc3c(/C=N/NC3=NCC(CCCC)(CCCC)CN3)c3ccccc23)NC1.Cl.Cl	–	0	–	ILS at 50 mg/kg (Mus musculus [5]): 0%
CN(C)CCCCCCC/N=C(\S)N/N=C/c1c2ccccc2c(/C=N/N/C(S)=N/CCCCCCCN(C)C)c2ccccc12.Cl	0	–	–	ILS (Mus musculus [1]): 0%; ILS at 6.25 mg/kg (Mus musculus [10]): 39%
CSC(=N)N/N=C/c1c2ccccc2c(/C=N/N=C(/N)SC)c2ccccc12	0	–	0	–
Cl.Cl.Cl.Cl.N=C(NCc1ccccn1)N/N=C/c1c2ccccc2c(/C=N/NC(=N)NCc2ccccn2)c2ccccc12	0	0	–	ILS at 25 mg/kg (Mus musculus [12]): 74%; ILS at 50 mg/kg (Mus musculus [3]): 95%
